The record followed here is ChEMBL document CHEMBL4177702, “Design and synthesis of aminoester heterodimers containing flavone or chromone moieties as modulators of P-glycoprotein-based multidrug resistance (MDR)” (Bioorg Med Chem, 2018).

SMILES strings stand for the structures. Activity calls are given as the source filed them. The rule behind the calls is not given here.

What all share (type): cell-based
For data set [1], the species on record is Homo sapiens. Description: (§1) Inhibition of P-gp in human K562/Dox cells assessed as increase in nuclear accumulation of pirarubicin by spectrofluorometric assay.
Data set [2] can be described thus: as §1. As to conditions: read-out: I50.
Data set [3] is described as follows: Cytotoxicity against human K562/Dox cells assessed as reduction in cell viability at 1 to 3 uM after 72 hrs by MTT assay. A digest of the protocol: (§2)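 Exponentially growing cells (3×10^5 cells/mL) seeded at 10^4 cells/well and exposed to compound at 1.0 and 3.0 μM (diluted from 10^-2 M DMSO stocks in complete medium) for 72 h at 37 °C, 5% CO2. MTT added for 3 h, formazan dissolved in acidified isopropanol, absorbance at 570 nm. Toxicity expressed as proliferation relative to untreated control (100%).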
On the technique in general: Tetrazolium assays rely on reduction of a dye to a coloured formazan, in cell work by metabolically active cells.

Another data set has as its system K562. Description: Cytotoxicity against human K562 cells assessed as reduction in cell viability at 1 to 3 uM after 72 hrs by MTT assay. As to conditions: k562, 72 h. The gist of the method:
as §2

Data set [4] is filed under the species Homo sapiens. Nature of the data set: Inhibition of P-gp in human K562/Dox cells assessed as nuclear accumulation of pirarubicin at 10^-5 M by spectrofluorometric assay relative to control.

As for `COc1cc(/C=C/C(=O)OCCOCCN(C)CCOCCOC(=O)c2cc(=O)c3c(O)cc(O)cc3o2)cc(OC)c1OC`, the I50 result in the data set filed under Homo sapiens [1] is “inactive”.

With `COc1cc(/C=C/C(=O)OCCCCCNCCCCCOC(=O)COc2ccc(-c3cc(=O)c4ccccc4o3)cc2)cc(OC)c1OC`, the IC50 in data set [2] was 1320 nM.

Regarding `COc1cc(/C=C/C(=O)OCCCCCN(C)CCCCCOC(=O)c2cc(=O)c3c(O)cc(O)cc3o2)cc(OC)c1OC`, the IC50 in data set [2] was 2430 nM.

For `COc1cc(/C=C/C(=O)OCCCCCN(C)CCCCCOC(=O)c2cc(=O)c3c(OC)cccc3o2)cc(OC)c1OC`, the IC50 in data set [2] came to 3500 nM.

`COc1cc(/C=C/C(=O)OCCOCCN(C)CCOCCOC(=O)COc2ccc(-c3cc(=O)c4ccccc4o3)cc2)cc(OC)c1OC`: the Activity result (in data set [3]; in the data set on K562) was “Non-Toxic” throughout. The IC50 in data set [2] was 1230 nM.

Turning to `COc1cc(OC)c2c(=O)cc(C(=O)OCCCN(C)CCCOC(=O)/C=C/c3cc(OC)c(OC)c(OC)c3)oc2c1`, the Efficacy in the data set listed under Homo sapiens [4] lay within 4 to 30%.

On to `COc1cc(/C=C/C(=O)OCCCCCN(C)CCCCCOC(=O)COc2ccc(-c3cc(=O)c4ccccc4o3)cc2)cc(OC)c1OC`, for which the Activity entry (in data set [3]; in the data set with K562) was “Non-Toxic” in each case. The IC50 in data set [2] was determined as 340 nM.

As to `COc1cc(/C=C/C(=O)OCCCCCN(C)CCCCCOC(=O)COc2ccc(-c3cc(=O)c4c(O)cc(O)cc4o3)cc2)cc(OC)c1OC`, the IC50 in data set [2] was found to be 960 nM.

Consider `COc1cc(/C=C/C(=O)OCCCN(C)CCCOC(=O)c2cc(=O)c3c(O)cccc3o2)cc(OC)c1OC`, for which, in the data set listed under Homo sapiens [4], the Efficacy fell in the range of 4 to 30%.

Take `COc1cc(/C=C/C(=O)OCCCN(C)CCCOC(=O)COc2ccc(-c3cc(=O)c4c(O)cc(O)cc4o3)cc2)cc(OC)c1OC`: the Efficacy in the data set filed under Homo sapiens [4] was 4 to 30%.

Consider `COc1cc(OC)c2c(=O)cc(C(=O)OCCCCCN(C)CCCCCOC(=O)/C=C/c3cc(OC)c(OC)c(OC)c3)oc2c1`, for which the IC50 in data set [2] was found to be 1320 nM.

Consider `COc1cc(/C=C/C(=O)OCCOCCNCCOCCOC(=O)COc2ccc(-c3cc(=O)c4ccccc4o3)cc2)cc(OC)c1OC`, for which the Activity result (in data set [3]; with K562) was “Non-Toxic” in each case.

Turning to `COc1cc(/C=C/C(=O)OCCCN(C)CCCOC(=O)c2cc(=O)c3c(OC)cccc3o2)cc(OC)c1OC`, the Efficacy in the data set listed under Homo sapiens [4] was 4 to 30%.

Take `COc1cc(/C=C/C(=O)OCCCCCN(C)CCCCCOC(=O)c2cc(=O)c3c(O)cccc3o2)cc(OC)c1OC`: in data set [2], the IC50 was found to be 350 nM.

Turning to `COc1cc(/C=C/C(=O)OCCCCCN(CCCCCOC(=O)COc2ccc(-c3cc(=O)c4ccccc4o3)cc2)Cc2ccccc2)cc(OC)c1OC`, in data set [2], the IC50 stood at 430 nM.

`COc1cc(/C=C/C(=O)OCCCN(C)CCCOC(=O)c2cc(=O)c3c(O)cc(O)cc3o2)cc(OC)c1OC`: the Efficacy in the data set filed under Homo sapiens [4] was in the range of 4 to 30%. The Activity result (in data set [3]; in the data set with K562) was “Non-Toxic” throughout.
